Measured values from ChEMBL document CHEMBL2151003, “Synthesis and antitumor activity of ring A modified glycyrrhetinic acid derivatives” (Eur J Med Chem, 2011).
Activity calls are given as the source filed them. The rule behind the calls is not given here.

Key:
A549 [1] = experiment: Induction of apoptosis in human A549 cells assessed as apoptotic effect at 90 uM after 24 to 48 hrs by trypan blue cell counting analysis; assay type: functional
In short: (§1)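 A549 cells (approx. 500,000 per flask) were grown 24 h, then given compound-containing medium for about 24–48 h. Collected cells were pelleted, washed in PBS and mixed 1:1 with 0.4% trypan blue in PBS, pH 7.2. An automated counter distinguished cells with intact and with damaged membranes. Results are % apoptosis ± standard error, 6 experiments each.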

[2] = Cytotoxicity against human 518A2 cells after 96 hrs by SRB assay; assay type: functional, cell-based
In short: (§2)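 Monolayer cultures in RPMI 1640 with 10% heat-inactivated FBS and penicillin/streptomycin, 37 °C, 5% CO2. Exponentially growing cells were seeded, then treated 24 h later with serial dilutions (0–30 µM; DMSO or DMF ≤0.5% final) for 96 h. Cells were fixed with 10% TCA at 4 °C, stained with 0.4% SRB and solubilized in 10 mM Tris base; A570 was read. IC50 came from semi-log dose–response curves, ≥3 independent experiments.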

A549 [3] = experiment: Induction of apoptosis in human A549 cells assessed as apoptotic effect at 4 uM after 24 to 48 hrs by trypan blue cell counting analysis; assay type: functional; in short: as §1
A549 [4] = experiment: Induction of apoptosis in human A549 cells assessed as appearance of green fluorescent cells at 4 uM after 24 to 48 hrs by acridine orange/ethidium bromide staining based fluorescence microscopy; assay type: functional, cell-based
In short: (§3)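 Approx. 500,000 A549 cells per flask were grown 24 h, then exposed to compound-containing medium for 24–48 h. Cells from the supernatant were pelleted, washed and resuspended in PBS, mixed with AO/EB and examined by fluorescence microscopy. Green fluorescence was scored as apoptotic and red nuclei as necrotic; the read-out is qualitative.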

MCF7 = experiment: Cytotoxicity against human MCF7 cells after 96 hrs by SRB assay; assay type: functional, cell-based; in short: as §2
DLD-1 = experiment: Cytotoxicity against human DLD1 cells after 96 hrs by SRB assay; assay type: functional, cell-based; in short: as §2
8505C = experiment: Cytotoxicity against human 8505C cells after 96 hrs by SRB assay; assay type: functional, cell-based; in short: as §2
A549 [5] = experiment: Cytotoxicity against human A549 cells after 96 hrs by SRB assay; assay type: functional, cell-based; in short: as §2
A2780 = experiment: Cytotoxicity against human A2780 cells after 96 hrs by SRB assay; assay type: functional, cell-based; in short: as §2
[6] = Cytotoxicity against human Lipo cells after 96 hrs by SRB assay; assay type: functional, cell-based; in short: as §2
[7] = Cytotoxicity against human A253 cells after 96 hrs by SRB assay; assay type: functional, cell-based; in short: as §2
SW-1736 = experiment: Cytotoxicity against human SW1736 cells after 96 hrs by SRB assay; assay type: functional, cell-based; in short: as §2
A549 [8] = experiment: Induction of apoptosis in human A549 cells assessed as appearance of green fluorescent cells at 20 uM after 24 to 48 hrs by acridine orange/ethidium bromide staining based fluorescence microscopy; assay type: functional, cell-based; in short: as §3
A549 [9] = experiment: Induction of apoptosis in human A549 cells assessed as apoptotic effect after 24 to 48 hrs by trypan blue cell counting analysis; assay type: functional; in short: as §1
HT-29 = experiment: Cytotoxicity against human HT-29 cells after 96 hrs by SRB assay; assay type: functional, cell-based; in short: as §2
HCT-8 = experiment: Cytotoxicity against human HCT8 cells after 96 hrs by SRB assay; assay type: functional, cell-based
In short: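 Monolayers in RPMI 1640 with 10% heat-inactivated FBS and penicillin/streptomycin, 37 °C, 5% CO2. Seeded day 0 and exposed 24 h later to serial dilutions (0–30 µM; DMSO or DMF ≤0.5% final) for 96 h. Cells were then fixed with 10% TCA at 4 °C, stained with 0.4% SRB, washed with 1% acetic acid and dissolved in 10 mM Tris, and A570 was read. IC50 from semi-log dose–response curves, ≥3 independent experiments.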

HCT-116 = experiment: Cytotoxicity against human HCT116 cells after 96 hrs by SRB assay; assay type: functional, cell-based; in short: as §2
A-431 = experiment: Cytotoxicity against human A431 cells after 96 hrs by SRB assay; assay type: functional, cell-based; in short: as §2
A549 [10] = experiment: Induction of apoptosis in human A549 cells assessed as appearance of green fluorescent cells at 60 uM after 24 to 48 hrs by acridine orange/ethidium bromide staining based fluorescence microscopy; assay type: functional, cell-based; in short: as §3
A549 [11] = experiment: Induction of apoptosis in human A549 cells assessed as apoptotic effect at 60 uM after 24 to 48 hrs by trypan blue cell counting analysis; assay type: functional; in short: as §1
A549 [12] = experiment: Induction of apoptosis in human A549 cells assessed as apoptotic effect at 20 uM after 24 to 48 hrs by trypan blue cell counting analysis; assay type: functional; in short: as §1
A549 [13] = experiment: Induction of apoptosis in human A549 cells assessed as apoptotic effect at 8 uM after 24 to 48 hrs by trypan blue cell counting analysis; assay type: functional; in short: as §1
A549 [14] = experiment: Induction of apoptosis in human A549 cells assessed as appearance of green fluorescent cells at 8 uM after 24 to 48 hrs by acridine orange/ethidium bromide staining based fluorescence microscopy; assay type: functional, cell-based; in short: as §3

Compound	IC50 [2] [µmol]	IC50 (MCF7) [µmol]	IC50 (DLD-1) [µmol]	IC50 (8505C) [µmol]	IC50 (A549 [5]) [µmol]	IC50 (A2780) [µmol]	IC50 [6] [µmol]	IC50 [7] [µmol]	IC50 (SW-1736) [µmol]	IC50 (HT-29) [µmol]	IC50 (HCT-116) [µmol]	IC50 (A-431) [µmol]	other results
CC1(C)[C@@H](O)CC[C@]2(C)[C@H]3C(=O)C=C4[C@@H]5C[C@@](C)(C(=O)O)CC[C@]5(C)CC[C@@]4(C)[C@]3(C)CC[C@@H]12 [ENOXOLONE]	–	–	–	–	–	–	–	–	–	–	–	–	Activity (A549 [1]): 73.73%
COC(=O)[C@@]1(C)CC[C@]2(C)CC[C@]3(C)C(=CC(=O)[C@@H]4[C@@]5(C)CC[C@H](N)C(C)(C)[C@@H]5CC[C@]43C)[C@@H]2C1	2.52	2.47	2.56	2.45	2.51	3.32	2.74	2.36	2.62	–	–	–	Activity (A549 [3]): 74.21%; Activity (A549 [4]): Active
COC(=O)[C@@]1(C)CC[C@]2(C)CC[C@]3(C)C(=CC(=O)[C@@H]4[C@@]5(C)CC/C(=N\OC(=O)[C@H](C)NC(=O)OC(C)(C)C)C(C)(C)[C@@H]5CC[C@]43C)[C@@H]2C1	16.49	15.17	19.1	15.47	15.83	12.03	18.99	14.12	14.61	–	–	–	Activity (A549 [8]): Active; Activity (A549 [9]): 68.54%
CC1(C)[C@H](O)CC[C@]2(C)[C@H]3C(=O)C=C4[C@@H]5C[C@@](C)(C(=O)O)CC[C@]5(C)CC[C@@]4(C)[C@]3(C)CC[C@@H]12	> 30	> 30	> 30	–	> 30	–	> 30	> 30	> 30	> 30	> 30	> 30	IC50 (HCT-8): > 30 µmol
CCOC(=O)[C@@]1(C)CC[C@]2(C)CC[C@]3(C)C(=CC(=O)[C@@H]4[C@@]5(C)C[C@H](F)[C@@H](O)C(C)(C)[C@@H]5CC[C@]43C)[C@@H]2C1	> 30	> 30	> 30	–	> 30	–	> 30	> 30	–	24.72	> 30	> 30	Activity (A549 [10]): Active; Activity (A549 [11]): 80.32%
COC(=O)[C@@]1(C)CC[C@]2(C)CC[C@]3(C)C(=CC(=O)[C@@H]4[C@@]5(C)CC[C@@H](N)C(C)(C)[C@@H]5CC[C@]43C)[C@@H]2C1	2.74	2.55	3.21	2.33	3.33	3.42	3.3	2.44	2.84	–	–	–	Activity (A549 [3]): 64.88%; Activity (A549 [4]): Active
COC(=O)[C@@]1(C)CC[C@]2(C)CC[C@]3(C)C(=CC(=O)[C@@H]4[C@@]5(C)CC/C(=N\O)C(C)(C)[C@@H]5CC[C@]43C)[C@@H]2C1	18.93	15.95	10.46	17.18	17.4	6.18	18.34	13.56	13	–	–	–	Activity (A549 [8]): Active; Activity (A549 [12]): 32.43%
CC1(C)[C@@H](OC(=O)CNCCCN)CC[C@]2(C)[C@H]3C(=O)C=C4[C@@H]5C[C@@](C)(C(=O)OCc6ccccc6)CC[C@]5(C)CC[C@@]4(C)[C@]3(C)CC[C@@H]12	5.14	–	4.96	2.07	4.74	–	2.99	1.96	–	–	–	–	Activity (A549 [13]): 80.57%; Activity (A549 [14]): Active
COC(=O)[C@@]1(C)CC[C@]2(C)CC[C@]3(C)C(=CC(=O)[C@@H]4[C@@]5(C)CC[C@H](NC(=O)[C@H](C)N)C(C)(C)[C@@H]5CC[C@]43C)[C@@H]2C1	5.55	5.08	6.44	4.46	5.38	5.39	5.82	4.46	5.25	–	–	–	Activity (A549 [13]): 56.77%; Activity (A549 [14]): Active
CC1(C)C(=O)CC[C@]2(C)[C@H]3C(=O)C=C4[C@@H]5C[C@@](C)(C(=O)O)CC[C@]5(C)CC[C@@]4(C)[C@]3(C)CC[C@@H]12	> 30	> 30	> 30	–	> 30	–	> 30	> 30	> 30	> 30	> 30	> 30	IC50 (HCT-8): > 30 µmol
